Source: PubChem
Many of the other results were omitted from the sample, so hits are more common in it than they were.
CHOP inhibitor = inhibitors of CHOP induction in ER stress response. CHO-K1 CHOP-promoter luciferase, tunicamycin-induced, 15-18 h. inhibition, % at 10 µM. AID 2732. 220,000 compounds, 3.8% hits;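 active = compounds that reduced the stress-induced luciferase reporter signal by more than about 70% of percent inhibition, limit read from the data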;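 note: 0% = tunicamycin plus vehicle and 100% = wells without tunicamycin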
UPR XBP1 act = adaptive UPR (XBP1) activation. CHO-XBP1 luciferase reporter, IRE1-XBP1 UPR activation, luminescence; percent of tunicamycin response, DMSO as zero. activation, % at 20 µM. 330,000 compounds, 0.33% hits. AID 463104;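 active = versus positive control, 20 µM dose yields 30% or more activation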;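 note: 100% = tunicamycin at 10 µg/mL and 0% = DMSO only wells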
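Material: CHO-XBP1 cells stably carrying IRE1-XBP1-driven luciferase reporter / Amount: 1000 cells per well / Compound: 20 µM, 1% DMSO / Times: 6 h treatment, 37 °C / Detection: luciferase luminescence / Measure: % activation of reporter signal versus tunicamycin and DMSO controls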
CHOP UPR activ = activators of apoptotic arm of unfolded protein response (CHOP); CHO-CHOP luciferase reporter, UPR activation, luminescence; percent of tunicamycin response over DMSO baseline; activation, % at 10 µM; 330,000 compounds, 0.34% hits; AID 449763;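 active = at 10 µM dose, activation of 40% or more, normalized to positive control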;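 note: 100% = tunicamycin at 10 µg/mL and 0% = DMSO alone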
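Test system: CHO CHOP reporter cells. Input: 500 CHO-CHOP cells per well. Medium: F12 with 10% FBS. Technique: luciferase luminescence. Measure: percent activation relative to tunicamycin control. Dosing: 10 µM compound, 0.5% DMSO. Timing: 16-18 h cell attachment, then 6 h compound exposure, 37 °C.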
VLA-4 inh = inhibition in a human VLA-4 binding assay | VLA-4 expressing cells, ligand binding flow cytometry | inhibition, % (about 7 µM as worked out from the volumes in the protocol) | 330,000 compounds, 0.2% hits | AID 2557; in the data active = inhibition above about 50%
Beta2AR agonist = activates human beta-2 adrenergic receptor causing internalization; 340,000 compounds, 0.43% hits; AID 504454; P07550; response, % (concentration not given with the values); Am2.2-beta2AR cells, FAP receptor internalization, flow cytometry;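 active = response above a set limit, near 3 SD of response in nonfluorescent compounds, cut at about 42% in these data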
Target sequence (P07550 whole entry, looked up): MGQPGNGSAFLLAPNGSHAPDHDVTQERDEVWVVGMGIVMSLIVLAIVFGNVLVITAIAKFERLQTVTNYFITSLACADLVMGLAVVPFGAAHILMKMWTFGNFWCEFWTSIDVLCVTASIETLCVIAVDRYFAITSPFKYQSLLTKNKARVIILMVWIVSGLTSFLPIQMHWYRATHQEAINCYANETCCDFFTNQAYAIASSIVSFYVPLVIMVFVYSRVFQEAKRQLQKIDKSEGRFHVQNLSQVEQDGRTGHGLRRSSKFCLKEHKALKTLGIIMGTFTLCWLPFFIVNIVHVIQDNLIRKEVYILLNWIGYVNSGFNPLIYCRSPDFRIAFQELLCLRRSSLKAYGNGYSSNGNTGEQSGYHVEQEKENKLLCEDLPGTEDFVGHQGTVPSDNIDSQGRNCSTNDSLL
* marks the source's active call; other numbers are inactive results; . = not tested or not shown.

SMILES | CHOP inhibitor | UPR XBP1 act | CHOP UPR activ | VLA-4 inh | Beta2AR agonist
O=C(NC1CCCC1)c1ncn[nH]1 | 2 | 0 | 3 | 19 | 16
CC(C)(C)c1nnc(N/N=C/c2ccc(Br)cc2)n(N)c1=O | 33 | 4 | 5 | 32 | 70*
OC(COc1cccc2ccccc12)CN1CCN(c2cccc(Cl)c2)CC1 (stereo unspecified) | 71* | -2 | 0 | 18 | -6
CCCCn1c(=O)[nH]c(=O)c2c1nc(-c1ccc(CC)c([N+](=O)[O-])c1)n2C | 76* | 8 | -1 | -8 | .
O=C(O)C(Cc1ccccc1)N1C(=O)/C(=C/c2cccc3ccccc23)SC1=S (stereo unspecified) | 106* | . | . | 22 | .
C#CCOCCOCCOCCNc1nc(N2CCN(C(=O)CCCCCCCCCCNC(=O)[C@H]([C@@H](C)CC)n3cc(CCCCN=C(N)N)nn3)CC2)nc(N2CCN(C(=O)CCCCCCCCCCNC(=O)[C@H](CO)n3cc(CCCCCN)nn3)CC2)n1 | . | 3 | 1 | -14 | 52*
CCN(C(=O)c1ccc(S(=O)(=O)N2CCC(C)CC2)cc1)C1CCS(=O)(=O)C1 (stereo unspecified) | . | 0 | -1 | 13 | 2
Cc1nnc(N2C(=O)c3oc4ccccc4c(=O)c3C2c2ccco2)s1 (stereo unspecified) | 9 | -3 | -1 | -8 | -14
COc1cc(CN2CCCC(CCC(=O)NCc3ccc(C)o3)C2)cc2c1OCO2 (stereo unspecified) | 86* | 0 | 4 | 2 | 4
COC(=O)c1ccc(COc2ccc(/C=C(\C#N)c3nc4ccccc4[nH]3)cc2OC)o1 | 38 | 8 | 4 | -12 | 43*
COC(=O)c1c(NC(=O)Cn2cnc([N+](=O)[O-])n2)sc2c1CCC(C)C2 (stereo unspecified) | 75* | 4 | 2 | 6 | -1
Oc1ccc(-c2nc3c4c(ncn3n2)-c2ccccc2CC42CCCC2)cc1 | 106* | 23 | 3 | 13 | 25
CCOc1ccccc1/C=C/C(=O)N1CCN(C(=O)c2ccco2)CC1 | . | 0 | 1 | -10 | 84*
C=C(C)CCC(C)N1CCC(n2nccc2NC(=O)CCOc2ccccc2)CC1 (stereo unspecified) | . | -1 | -3 | -10 | 13
O=C1COc2ccc(C(=O)CSc3nc4ccccc4c(=O)n3-c3ccc(Cl)c(Cl)c3)cc2N1 | 57 | 29 | 17 | 15 | 4
O=S(Cc1ccc(Br)cc1)Cc1nnc(SCc2c(F)cccc2Cl)n1-c1ccccc1 (stereo unspecified) | 74* | -2 | 4 | -13 | 35
CCn1c(C)cc(/C=C2/NC(=O)N(c3ccccc3)C2=O)c1C | 13 | 5 | 8 | -3 | 6
CCOc1nc(-c2ccccc2Cl)ccc1C#N | 71* | 0 | -2 | -5 | -2
CCOC(=O)c1sc(Nc2nc3c(OC)cccc3s2)nc1C | 73* | 4 | 4 | -7 | 11
CC1(C)C(/C=C/C=C/C=C/C=C2\N(CCCCS(=O)(=O)O)c3ccc4ccccc4c3C2(C)C)=[N+](CCCCS(=O)(=O)[O-])c2ccc3ccccc3c21 | . | -7 | -1 | -2 | 58*
O=C(Nc1c(Br)cc2c(c1Br)Cc1ccccc1-2)C(Cl)Cl | . | . | . | . | 0
Cc1cc(C)cc(NC(=O)Nc2ccc(-n3ccc(C(F)(F)F)n3)cc2)c1 | 83* | -1 | 3 | 3 | 2
COc1ccc(C2NC(=O)N(C)C3=C2C(=O)CC(C)(C)C3)cc1OC (stereo unspecified) | 19 | 1 | 0 | 0 | 1
O=C(CCC(=O)N1CCCC1)N1CCCC1 | . | -1 | 0 | 6 | 3
COc1ccc(CC(=O)Nc2cccc(-c3nnc(-c4ccccc4)o3)c2)cc1OC | . | . | . | . | 34
SMILES | CHOP inhibitor | UPR XBP1 act | CHOP UPR activ | VLA-4 inh | Beta2AR agonist
CCOC(=O)COc1ccc2c(C#N)c3ccccn3c2c1 | 6 | . | . | . | -4
Cc1cccc(C)c1NC(=O)COc1ccc2c(C)c(Cc3ccccc3)c(=O)oc2c1C | 96* | 6 | -1 | 8 | -1
CCOC(=O)c1[nH]c(Cc2[nH]c(C(=O)OCC)c(C)c2CCC(=O)OC)c(CCC(=O)OC)c1C | 85* | -1 | -1 | -3 | -1
Cc1c(NC(=O)c2ccc3c(c2)OCO3)cccc1-c1nc2ccccc2o1 | -8 | -2 | 1 | 13 | 0
O=C(CSc1nnnn1-c1ccccc1)Nc1ccc(N2CCOCC2)c(Cl)c1 | 34 | -2 | -3 | 15 | -9
O=C(c1nc[nH]c1C(=O)N1CCc2ccccc2C1)N1CCc2ccccc2C1 | . | -2 | 0 | 0 | 2
O=C1/C(=C/c2ccccn2)COc2ccccc21 | -48 | 4 | 1 | 19 | 24
Cc1ccc(N2CCN(C(=O)c3ccccc3)CC2)c(C)c1 | 41 | 4 | -1 | 10 | 0
Cc1ccc(-c2c(C)sc(NC(=O)C3C4CCC(O4)C3C(=O)O)c2C(=O)OC(C)C)cc1 (stereo unspecified) | 30 | -3 | 0 | 1 | 3
COc1ccc([C@@H]2C[C@@H](c3ccccc3)Oc3c(C)ccc(C(C)C)c32)cc1 | . | -2 | -1 | 28 | .
CCc1ccc(NC(=O)Cn2cnc3c(=O)n(C)c(=O)n(C)c32)cc1 | 1 | 1 | 1 | 0 | 0
CCOC(=O)c1c(CSc2ccc(C)cc2)oc2ccc(O)cc12 | 107* | 4 | 1 | 1 | -5
O=C(Cc1ccc(Cl)cc1Cl)Nc1ccc(OC(F)F)c(Cl)c1 | 95* | -2 | 2 | 21 | -8
FC(F)(F)c1nnc2ccc(N3CCCCC3)nn12 | . | 6 | 5 | 1 | 3
Cc1ccc2c(c1)N=C(c1ccccc1)CC(C(Cl)Cl)=N2 | -23 | -3 | 8 | -20 | 10
O=C(COc1ccc2ccc(=O)oc2c1)Nc1ccc(N2CCCCC2)cc1 | . | -4 | -2 | 4 | 2
CC1CCN(CCCNC(=O)c2ccc(N3CCCC3=O)cc2)CC1 | . | -4 | -3 | 3 | -4
Cc1cc(=O)[nH]c(NN=C2CCC(C(C)(C)C)CC2)n1 (stereo unspecified) | 82* | -3 | 1 | -11 | -3
CC1CCCCN1c1nc(-c2ccncc2)nc2ccccc12 (stereo unspecified) | 77* | 6 | 3 | -3 | 8
CC1CCc2c(sc(NC(=O)CSc3ncn[nH]3)c2C#N)C1 (stereo unspecified) | 85* | -9 | -8 | 11 | 0
CCOC(=O)C1=C(C)N=C2c3ccccc3C(=O)C2C1c1ccc(Cl)cc1 (stereo unspecified) | 88* | 25 | 1 | -7 | 7
COc1ccc(S(=O)(=O)N(CC(=O)NCc2ccco2)c2ccccc2OC)cc1 | . | 2 | 0 | 10 | -1
Cc1ccc2c(COC(=O)c3n[nH]c4ccccc34)cc(=O)oc2c1 | 50 | 5 | 3 | -8 | 1
O=C(O)c1cccnc1Sc1ccc(Br)cc1 | . | -5 | -1 | 5 | 5
CCOC(=O)c1nnn(-c2nonc2-n2cccc2)c1CN1CCCCC1 | 87* | 1 | 4 | 11 | 3
Cn1nc(C(=O)Nc2nc3ccccc3[nH]2)c2ccccc2c1=O | -13 | 4 | 5 | 13 | 56*
CN1CCN(C2=C(NS(=O)(=O)c3cccs3)C(=O)c3ccccc3C2=O)CC1 | -38 | -1 | 4 | 9 | -2
